Experimental findings from ChEMBL document CHEMBL4842314, “Synthesis and SAR evaluation of coumarin derivatives as potent cannabinoid receptor agonists” (Eur J Med Chem, 2021) are described below.

Structures are written as SMILES.

For test [1], the target named is T1, Cannabinoid receptor 2 (Homo sapiens, UniProt P34972). The test can be described thus: Agonist activity at human recombinant CB2 receptor expressed in CHO-K1 cell membrane assessed as increase in GTPgammaS binding at 1 uM pretreated for 30 mins followed by [35S]GTPgammaS addition for 90 mins by [35S]GTP-gammaS binding assay relative to CP55940. The format is functional, cell membranes. The conditions noted are these: time 120.0 min. The method, boiled down:
(§1)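 Membranes (5 μg) from PathHunter CHOK1 cells stably expressing hCB1 or hCB2 pre-incubated 30 min at room temperature with test ligand at 1 μM final, 1 μM GDP and 5 μg saponin in Tris-HCl pH 7.4, MgCl2, NaCl, EDTA, BSA, DTT. [35S]GTPγS (0.3 nM final) was then added for 90 min at 25 °C. Filtration on GF/B. Emax given relative to CP55,940 (100%), two experiments in duplicate.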
In general terms: Binding of GTPγS marks nucleotide exchange on a G protein.

Test [2] deals with T1, Cannabinoid receptor 2. The test can be described thus: Displacement of [3H]-CP55940 from human recombinant CB2 receptor expressed in CHO-K1 cell membrane measured after 3 hrs by scintillation spectrometry. The format is cell membranes. In general terms: Loss of bound radioactivity is the signal in a displacement assay; it reports binding, not function.
Test [3] concerns the target T2, Cannabinoid receptor 1 (Homo sapiens, UniProt P21554). Kind of test: Displacement of [3H]-CP55940 from human recombinant CB1 receptor expressed in CHO-K1 cell membrane measured after 3 hrs by scintillation spectrometry. The format is cell membranes.
Test [4] concerns the target T1, Cannabinoid receptor 2. The test can be described thus: Displacement of [3H]-CP55940 from human recombinant CB2 receptor expressed in CHO-K1 cell membrane at 1 uM measured after 3 hrs by scintillation spectrometry. The format is cell membranes.
The target of test [5] is T2, Cannabinoid receptor 1. Kind of test: Displacement of [3H]-CP55940 from human recombinant CB1 receptor expressed in CHO-K1 cell membrane at 1 uM measured after 3 hrs by scintillation spectrometry. The format is cell membranes.
Test [6] addresses T1, Cannabinoid receptor 2. Kind of test: Agonist activity at human recombinant CB2 receptor expressed in CHO-K1 cell membrane assessed as increase in GTPgammaS binding pretreated for 30 mins followed by [35S]GTPgammaS addition for 90 mins by [35S]GTP-gammaS binding assay. The format is functional, cell membranes. The method, boiled down:
(§2)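 Concentration-response [35S]GTPγS binding on 5 μg hCB1 or hCB2 CHOK1 membranes. Ligand, 1 μM GDP and saponin pre-incubated 30 min at room temperature, then 0.3 nM [35S]GTPγS added for 90 min at 25 °C. Filtration read-out. Three experiments in duplicate.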

For test [7], the target named is T2, Cannabinoid receptor 1. The test can be described thus: Agonist activity at human recombinant CB1 receptor expressed in CHO-K1 cell membrane assessed as increase in GTPgammaS binding pretreated for 30 mins followed by [35S]GTPgammaS addition for 90 mins by [35S]GTP-gammaS binding assay. The format is functional, cell membranes. The method, boiled down: as §2

Test [8] deals with T2, Cannabinoid receptor 1. The test can be described thus: Agonist activity at human recombinant CB1 receptor expressed in CHO-K1 cell membrane assessed as increase in GTPgammaS binding at 1 uM pretreated for 30 mins followed by [35S]GTPgammaS addition for 90 mins by [35S]GTP-gammaS binding assay relative to CP55940. The format is functional, cell membranes. The conditions noted are these: time 120.0 min. An outline of the steps:
as §1

The species named for test [9] is Homo sapiens. The test can be described thus: Selectivity ratio of Ki for human recombinant CB2 receptor expressed in CHO-K1 cell membrane to Ki for human recombinant CB1 receptor expressed in CHO-K1 cell membrane. The format is cell-based.

T2 sequence (P21554 whole entry): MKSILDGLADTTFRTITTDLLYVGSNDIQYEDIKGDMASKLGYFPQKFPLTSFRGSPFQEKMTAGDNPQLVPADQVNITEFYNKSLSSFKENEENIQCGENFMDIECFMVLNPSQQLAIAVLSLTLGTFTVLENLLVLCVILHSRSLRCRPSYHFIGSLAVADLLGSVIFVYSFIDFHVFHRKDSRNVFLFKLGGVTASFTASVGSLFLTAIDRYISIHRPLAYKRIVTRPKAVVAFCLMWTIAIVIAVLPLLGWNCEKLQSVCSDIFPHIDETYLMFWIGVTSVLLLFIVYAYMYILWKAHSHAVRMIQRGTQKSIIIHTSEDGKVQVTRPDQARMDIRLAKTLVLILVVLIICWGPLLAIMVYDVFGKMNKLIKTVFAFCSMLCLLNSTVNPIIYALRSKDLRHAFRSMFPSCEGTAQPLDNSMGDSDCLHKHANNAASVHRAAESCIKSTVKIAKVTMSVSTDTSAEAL
T1 sequence (P34972 whole entry): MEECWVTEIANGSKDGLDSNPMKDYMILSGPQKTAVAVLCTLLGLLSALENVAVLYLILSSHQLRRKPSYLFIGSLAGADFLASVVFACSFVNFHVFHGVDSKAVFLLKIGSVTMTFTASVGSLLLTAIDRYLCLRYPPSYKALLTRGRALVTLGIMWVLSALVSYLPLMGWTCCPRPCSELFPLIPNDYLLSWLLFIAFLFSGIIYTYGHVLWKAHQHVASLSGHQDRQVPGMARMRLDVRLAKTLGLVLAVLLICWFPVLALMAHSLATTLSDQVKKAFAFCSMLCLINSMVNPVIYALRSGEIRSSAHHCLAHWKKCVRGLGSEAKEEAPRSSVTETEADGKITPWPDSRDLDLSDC

In the case of `CCCCC1(c2cc(O)c3cc(CC)c(=O)oc3c2)CCCCC1`, the Emax (in general, the size of the effect at its maximum, as opposed to the concentration needed) in [1] (filed as agonist) stood at 65%. In addition, the Ki is 39.1 nM in test [2] (read-out: Ki) and > 1000 nM in test [3] (read-out: pKi (converted)). The inhibition (usually the drop in the measured response relative to a control, in per cent) was > 50% in test [4] (filed as agonist) and 39% in test [5].

For `CCCCC1(c2cc(O)c3cc(CCC)c(=O)oc3c2)CCCC1`, in test [1] (filed as agonist), the Emax was determined as 91%. Further, the Ki in test [2] (read-out: Ki) was 18.6 nM; in [3] (read-out: pKi (converted)) it was > 1000 nM. Also, the inhibition in [4] (filed as agonist) is > 50%; in test [5] (filed as agonist), 47%.

In the case of `CCCCC1(c2cc(O)c3cc(Cc4cccnc4)c(=O)oc3c2)CCCC1`, in test [1] (filed as agonist), the Emax is 82%. Also, the Ki in test [2] (read-out: Ki) is 310 nM; in [3] (read-out: pKi (converted)) it was > 1000 nM. Further, the inhibition was > 50% in test [4] (filed as agonist) and 19% in [5].

Turning to `CCCCC1(c2cc(O)c3cc(Cc4ccccn4)c(=O)oc3c2)CCCCC1`, the Emax in test [1] (filed as agonist) was determined as 68%. In addition, the Ki in test [2] (read-out: Ki) was 71.9 nM; in test [3] (read-out: pKi (converted)), > 1000 nM. The EC50 (usually the concentration that produces a half-maximal response) in [6] is 42 nM. The inhibition in test [4] (filed as agonist) was > 50%; in test [5], -7%.

`CCCCCc1cc(OC)c2cc(Cc3ccccn3)c(=O)oc2c1`: the Emax was 34% in test [1] and 46% in test [8] (filed as agonist). The figures for the Ki in [2] (read-out: Ki) and in test [3] (read-out: Ki) were 82.4 nM and 70.3 nM, respectively. Further, the values for the EC50 in [6] and in test [7] were 188 nM and 1010 nM, respectively. The inhibition in test [4] (filed as agonist) and in test [5] (filed as agonist) was > 50% in each case.

`CCCCC1(c2cc(O)c3cc(C)c(=O)oc3c2)CCCCC1`: the Emax in test [1] (filed as agonist) stood at 66%. Moreover, the Ki in [2] (read-out: Ki) was 106 nM; in test [3] (read-out: pKi (converted)) it was > 1000 nM. In addition, the results for the inhibition in [4] (filed as agonist) and in test [5] were > 50% and 19%, respectively.

As to `CCCCC1(c2cc(O)c3cc(CCC)c(=O)oc3c2)CCCCC1`, the results for the Emax in test [1] (filed as agonist) and in test [8] were 62% and 23%, respectively. The Ki in test [2] (read-out: Ki) amounted to 6.5 nM; in [3] (read-out: Ki) it was 159 nM. The EC50 in [6] is 4.51 nM; in test [7], 1120 nM. Moreover, the inhibition in test [4] (filed as agonist) and in test [5] (filed as agonist) was > 50% throughout.

Take `CCCCc1cc2c(O)cc(C3(CCCC)CCCC3)cc2oc1=O`: the Emax in [1] (filed as agonist) came to 85%. The values for the Ki in test [2] (read-out: Ki) and in test [3] (read-out: pKi (converted)) were 13.7 nM and 1000 nM, respectively. Further, in [6], the EC50 turned out to be 18 nM. Besides, the values for the inhibition in [4] (filed as agonist) and in test [5] (filed as agonist) were > 50% and 50%, respectively.

For the compound `CCCCC(C)(C)c1cc(OC)c2cc(Cc3ccccc3OC)c(=O)oc2c1`, the Ki in test [2] (read-out: Ki) worked out at 231 nM; in test [3] (read-out: Ki) it was 196 nM. Further, the inhibition in test [4] (filed as agonist) and in test [5] (filed as agonist) was > 50% in each case.

With `CCCCCc1cc(OC)c2cc(Cc3cccnc3)c(=O)oc2c1`, the Emax in test [1] (filed as agonist) and in test [8] (filed as agonist) was 40% each time. Further, the figures for the Ki in [2] (read-out: Ki) and in [3] (read-out: Ki) were 56.5 nM and 171 nM, respectively. The inhibition in test [4] (filed as agonist) and in [5] (filed as agonist) was > 50% each time.

On to `CCCCC1(c2cc(O)c3cc(CC)c(=O)oc3c2)CCCC1`, for which the Emax in [1] (filed as agonist) is 87%. The Ki in test [2] (read-out: Ki) is 60.6 nM; in test [3] (read-out: pKi (converted)) it was > 1000 nM. In addition, the results for the inhibition in [4] (filed as agonist) and in test [5] were > 50% and 34%, respectively.

For the compound `CCCCC1(c2cc(OC)c3cc(CCC)c(=O)oc3c2)CCCCC1`, the Ki in test [2] (read-out: pKi (converted)) and in [3] (read-out: pKi (converted)) was > 1000 nM throughout. The figures for the inhibition in test [4] and in test [5] were -4% and 18%, respectively.

`CCCCCCC(C)(C)c1cc(O)c2cc(Cc3ccccc3C(F)(F)F)c(=O)oc2c1`: the figures for the Ki in [2] (read-out: pKi (converted)) and in test [3] (read-out: pKi (converted)) were > 1000 nM and 1000 nM, respectively. The inhibition in test [4] (filed as agonist) worked out at 42%; in test [5] (filed as agonist), 49%.

As to `CCCCC1(c2cc(OC)c3cc(Cc4cccnc4)c(=O)oc3c2)CCCC1`, the Ki in test [2] (read-out: pKi (converted)) and in [3] (read-out: pKi (converted)) was > 1000 nM each time. Further, the figures for the inhibition in test [4] (filed as agonist) and in [5] were 40% and 29%, respectively.

On to `CCCCC1(c2cc(OC)c3cc(Cc4cccnc4)c(=O)oc3c2)CCCCC1`, for which the Ki in [2] (read-out: pKi (converted)) and in test [3] (read-out: pKi (converted)) was > 1000 nM throughout. For the same compound, the inhibition in [4] is 11%; in test [5], 6%.

With `CCCCc1cc2c(O)cc(C3(CCCC)CCCCC3)cc2oc1=O`, the Emax in test [1] (filed as agonist) came out at 65%. Besides, the figures for the Ki in test [2] (read-out: Ki) and in test [3] (read-out: pKi (converted)) were 12.5 nM and > 1000 nM, respectively. For the same compound, the Ratio Ki in test [9] turned out to be 79. Besides, the inhibition in [4] (filed as agonist) was > 50%; in [5] (filed as agonist), 48%.

`CCCCC1(c2cc(O)c3cc(-c4ccccc4C)c(=O)oc3c2)CCCC1`: the Ki in [2] (read-out: pKi (converted)) and in test [3] (read-out: pKi (converted)) was > 1000 nM throughout. Moreover, the results for the inhibition in test [4] (filed as agonist) and in [5] were 43% and 4%, respectively.
